In ChEMBL document CHEMBL4052605, “Lissoclibadin 1, a Polysulfur Aromatic Alkaloid from the Indonesian Ascidian Lissoclinum cf. badium, Induces Caspase-Dependent Apoptosis in Human Colon Cancer Cells and Suppresses Tumor Growth in Nude Mice” (J Nat Prod, 2017):
Activity calls are given as the source filed them.

Experiments:
MCF7 [1] = experiment: Antiproliferative activity against human MCF7 cells assessed as effect on cell adhesion after 24 hrs by light microscopic analysis; type: functional, cell-based
Outline: (§1)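 Cancer cells treated with 0−10 μM and examined by light microscopy for changes in cell adhesion and morphology.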

HCT-15 [2] = experiment: Induction of apoptosis in human HCT15 cells assessed as early apoptotic cells at 5 uM after 3 hrs by annexin V-FITC/propidium iodide staining-based flow cytometric analysis relative to control; type: functional
Outline: (§2)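 HCT-15 cells at 5 × 10^4 cells/mL precultured 24 h, then given 5.0 μM in DMSO or DMSO alone (final 0.1%) for 3, 6, 12 or 24 h. Adherent cells trypsinized, pooled, stained with annexin V-FITC and PI, and analysed by flow cytometry. Early apoptosis = annexin V+/PI−; late = annexin V+/PI+. Three independent experiments, mean ± SD.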

HCT-15 [3] = experiment: Induction of apoptosis in human HCT15 cells assessed as effect on cell morphology at 5 uM in presence of caspase-9 inhibitor z-LEHD-fmk by light microscopic analysis; type: functional, cell-based
NCI-H28 [4] = experiment: Antiproliferative activity against human NCI-H28 cells assessed as effect on cell morphology after 24 hrs by light microscopic analysis; type: functional, cell-based; outline: as §1
HCT-15 [5] = experiment: Antitumor activity against human HCT15 cells xenografted in BALB/c nu/nu athymic mouse assessed as tumor growth inhibition at 5 mg/kg administered intratumorally on day 0, 2, 4, 6, 8 and 10 measured up to 28 days; type: functional, organism-based
Outline: (§3)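 Female 6-week-old Balb/c nu/nu mice injected subcutaneously in the lower back with HCT-15 cells (1 × 10^8/mL) mixed 1:1 with Matrigel. Once tumors reached 50−100 mm3 (day 0), mice were randomized, 6 per group. Dosing was intratumoral in PBS with 5% DMSO and 5% glucose on days 0, 2, 4, 6, 8 and 10; controls received vehicle. Tumor volume (L×W×D×π/6) and body weight measured every other day to day 28.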

MCF7 [6] = experiment: Antiproliferative activity against human MCF7 cells assessed as nuclear chromatin condensation at 10 uM after 24 hrs by Hoechst-33258 staining-based fluorescent microscopic analysis; type: functional, cell-based
Outline: (§4)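 Cells at 5 × 10^4 cells/mL precultured 24 h, then treated 24 h (HCT-15 at 5 μM; HeLa-S3, MCF-7, NCI-H28 at 10 μM). Cells trypsinized, washed in PBS, fixed in 1.0% paraformaldehyde at 4 °C for 15 min, stained with 1 mg/mL Hoechst-33258 at 4 °C for 15 min. After washing, mounted in antifade reagent and examined by fluorescence microscopy.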

NCI-H28 [7] = experiment: Antiproliferative activity against human NCI-H28 cells assessed as nuclear fragmentation at 10 uM after 24 hrs by Hoechst-33258 staining-based fluorescent microscopic analysis; type: functional, cell-based; outline: as §4
MCF7 [8] = experiment: Antiproliferative activity against human MCF7 cells assessed as fragmentation of nuclei at 10 uM after 24 hrs by Hoechst-33258 staining-based fluorescent microscopic analysis; type: functional, cell-based; outline: as §4
HeLa S3 [9] = experiment: Antiproliferative activity against human HeLaS3 cells assessed as effect on cell adhesion up to 10 uM after 24 hrs by light microscopic analysis; type: functional, cell-based; outline: as §1
HCT-15 [10] = experiment: Antiproliferative activity against human HCT15 cells assessed as fragmentation of nuclei at 5 uM after 24 hrs by Hoechst-33258 staining-based fluorescent microscopic analysis; type: functional, cell-based; outline: as §4
HCT-15 [11] = experiment: Antitumor activity against human HCT15 cells xenografted in BALB/c nu/nu athymic mouse assessed as tumor growth inhibition at 25 mg/kg/day administered intratumorally on day 0, 2, 4, 6, 8 and 10 measured on day 28 post dose relative to control; type: functional; conditions: read-out: TGI; outline: as §3
HeLa S3 [12] = experiment: Antiproliferative activity against human HeLaS3 cells assessed as nuclear chromatin condensation at 10 uM after 24 hrs by Hoechst-33258 staining-based fluorescent microscopic analysis; type: functional, cell-based; outline: as §4
HCT-15 [13] = experiment: Antiproliferative activity against human HCT15 cells assessed as effect on cell adhesion after 24 hrs by light microscopic analysis; type: functional, cell-based; outline: as §1
HCT-15 [14] = experiment: Antiproliferative activity against human HCT15 cells assessed as effect on cell morphology after 24 hrs by light microscopic analysis; type: functional, cell-based; outline: as §1
MCF7 [15] = experiment: Antiproliferative activity against human MCF7 cells after 24 hrs by WST-1 assay; type: functional, cell-based; conditions: MCF7, 24 h
Outline: (§5)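 WST-1 viability assay. Cells seeded at 5 × 10^3 per well and grown 24 h, then given lissoclibadins at 0.1−40 μM (etoposide 1.0−100 μM) in triplicate for 24 h. WST-1 added and absorbance read 4 h later at 450 nm, background subtracted at 650 nm. Viability expressed as % of control; IC50 taken as 50% inhibition of viability. Three experiments, mean ± SD.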

HCT-15 [16] = experiment: Induction of apoptosis in human HCT15 cells assessed as early apoptotic cells at 5 uM after 6 hrs by annexin V-FITC/propidium iodide staining-based flow cytometric analysis relative to control; type: functional; outline: as §2
HCT-15 [17] = experiment: Induction of apoptosis in human HCT15 cells assessed as late apoptotic cells at 5 uM by annexin V-FITC/propidium iodide staining-based flow cytometric analysis; type: functional, cell-based; conditions: TDE = time-dependent effect; outline: as §2
Mus musculus = experiment: Toxicity in BALB/c nu/nu athymic mouse xenografted with human HCT15 cells assessed as body weight loss at 5 to 25 mg/kg administered intratumorally treated on day 0, 2, 4, 6, 8 and 10 measured every second day for 28 days; type: organism-based; conditions: in vivo, other, 672 h; outline: as §3
HCT-15 [18] = experiment: Induction of apoptosis in human HCT15 cells assessed as early apoptotic cells at 5 uM after 24 hrs by annexin V-FITC/propidium iodide staining-based flow cytometric analysis relative to control; type: functional; outline: as §2
HeLa S3 [19] = experiment: Antiproliferative activity against human HeLaS3 cells after 24 hrs by WST-1 assay; type: functional, cell-based; conditions: HeLa S3, 24 h; outline: as §5
NCI-H28 [20] = experiment: Antiproliferative activity against human NCI-H28 cells assessed as effect on cell morphology up to 10 uM after 24 hrs by light microscopic analysis; type: functional, cell-based; outline: as §1
MCF7 [21] = experiment: Antiproliferative activity against human MCF7 cells assessed as effect on cell adhesion up to 10 uM after 24 hrs by light microscopic analysis; type: functional, cell-based; outline: as §1
HCT-15 [22] = experiment: Induction of apoptosis in human HCT15 cells assessed as effect on cell morphology at 5 uM in presence of caspase-8 inhibitor z-IETD-fmk by light microscopic analysis; type: functional, cell-based
HeLa S3 [23] = experiment: Antiproliferative activity against human HeLaS3 cells assessed as effect on cell adhesion after 24 hrs by light microscopic analysis; type: functional, cell-based; outline: as §1
HCT-15 [24] = experiment: Induction of apoptosis in human HCT15 cells assessed as effect on cell adhesion at 5 uM in presence of caspase-9 inhibitor z-LEHD-fmk by light microscopic analysis; type: functional, cell-based
HCT-15 [25] = experiment: Induction of apoptosis in human HCT15 cells at 5 uM after 12 hrs in presence of caspase-8 inhibitor z-IETD-fmk by annexin V-FITC/propidium iodide staining-based flow cytometric analysis; type: functional, cell-based
Outline: (§6)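 HCT-15 cells at 5 × 10^4 cells/mL precultured 24 h, then given z-VAD-fmk, z-IETD-fmk or z-LEHD-fmk at 50 μM for 30 min before 5.0 μM compound in DMSO (DMSO final 0.1%). Annexin V-FITC/PI staining read by flow cytometry. Three independent experiments, mean ± SD; one-way ANOVA with Bonferroni post hoc tests.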

NCI-H28 [26] = experiment: Antiproliferative activity against human NCI-H28 cells after 24 hrs by WST-1 assay; type: functional, cell-based; conditions: NCI-H28, 24 h; outline: as §5
HCT-15 [27] = experiment: Antiproliferative activity against human HCT15 cells assessed as nuclear chromatin condensation at 5 uM after 24 hrs by Hoechst-33258 staining-based fluorescent microscopic analysis; type: functional, cell-based; outline: as §4
HCT-15 [28] = experiment: Induction of apoptosis in human HCT15 cells assessed as effect on cell adhesion at 5 uM in presence of pan-caspase inhibitor z-VAD-fmk by light microscopic analysis; type: functional, cell-based
NCI-H28 [29] = experiment: Antiproliferative activity against human NCI-H28 cells assessed as nuclear chromatin condensation at 10 uM after 24 hrs by Hoechst-33258 staining-based fluorescent microscopic analysis; type: functional, cell-based; outline: as §4
HCT-15 [30] = experiment: Induction of apoptosis in human HCT15 cells assessed as effect on cell adhesion at 5 uM in presence of caspase-8 inhibitor z-IETD-fmk by light microscopic analysis; type: functional, cell-based
HCT-15 [31] = experiment: Antiproliferative activity against human HCT15 cells assessed as effect on cell morphology up to 10 uM after 24 hrs by light microscopic analysis; type: functional, cell-based; outline: as §1
HCT-15 [32] = experiment: Induction of apoptosis in human HCT15 cells at 5 uM after 12 hrs in presence of caspase-9 inhibitor z-LEHD-fmk by annexin V-FITC/propidium iodide staining-based flow cytometric analysis; type: functional, cell-based; outline: as §6
HeLa S3 [33] = experiment: Antiproliferative activity against human HeLaS3 cells assessed as fragmentation of nuclei at 10 uM after 24 hrs by Hoechst-33258 staining-based fluorescent microscopic analysis; type: functional, cell-based; outline: as §4
HeLa S3 [34] = experiment: Antiproliferative activity against human HeLaS3 cells assessed as effect on cell morphology after 24 hrs by light microscopic analysis; type: functional, cell-based; outline: as §1
HCT-15 [35] = experiment: Antiproliferative activity against human HCT15 cells after 24 hrs by WST-1 assay; type: functional, cell-based; conditions: HCT-15, 24 h; outline: as §5
HCT-15 [36] = experiment: Induction of apoptosis in human HCT15 cells assessed as early apoptotic cells at 5 uM after 12 hrs by annexin V-FITC/propidium iodide staining-based flow cytometric analysis relative to control; type: functional; outline: as §2
MCF7 [37] = experiment: Antiproliferative activity against human MCF7 cells assessed as effect on cell morphology up to 10 uM after 24 hrs by light microscopic analysis; type: functional, cell-based; outline: as §1
NCI-H28 [38] = experiment: Antiproliferative activity against human NCI-H28 cells assessed as effect on cell adhesion up to 10 uM after 24 hrs by light microscopic analysis; type: functional, cell-based; outline: as §1
NCI-H28 [39] = experiment: Antiproliferative activity against human NCI-H28 cells assessed as effect on cell adhesion after 24 hrs by light microscopic analysis; type: functional, cell-based; outline: as §1
HCT-15 [40] = experiment: Induction of apoptosis in human HCT15 cells at 5 uM after 12 hrs in presence of pan-caspase inhibitor z-VAD-fmk by annexin V-FITC/propidium iodide staining-based flow cytometric analysis (reference value: 64%); type: functional; outline: as §6
HeLa S3 [41] = experiment: Antiproliferative activity against human HeLaS3 cells assessed as effect on cell morphology up to 10 uM after 24 hrs by light microscopic analysis; type: functional, cell-based; outline: as §1
HCT-15 [42] = experiment: Antiproliferative activity against human HCT15 cells assessed as effect on cell adhesion up to 10 uM after 24 hrs by light microscopic analysis; type: functional, cell-based; outline: as §1
MCF7 [43] = experiment: Antiproliferative activity against human MCF7 cells assessed as effect on cell morphology after 24 hrs by light microscopic analysis; type: functional, cell-based; outline: as §1
HCT-15 [44] = experiment: Induction of apoptosis in human HCT15 cells assessed as effect on cell morphology at 5 uM in presence of pan-caspase inhibitor z-VAD-fmk by light microscopic analysis; type: functional, cell-based

COc1c(OC)c2c(c(CCN(C)C)c1SC)SSc1c(CCN(C)C)c(SC)c(OC)c(OC)c1Sc1c(OC)c(OC)c(SC)c(CCN(C)C)c1S2 [LISSOCLIBADIN 1]
4 µM: IC50 (HCT-15 [35])
6.3 µM: IC50 (HeLa S3 [19])
7.6 µM: IC50 (MCF7 [15])
inactive: TGI (HCT-15 [5])
60%: inhibition in vivo at 25 mg/kg/day (HCT-15 [11])
active: Activity (MCF7 [1]) Dose-dependent effect | Activity (HCT-15 [3]) | Activity (NCI-H28 [4]) Dose-dependent effect | Activity (MCF7 [6]) | Activity (NCI-H28 [7]) | Activity (MCF7 [8]) | Activity (HeLa S3 [9]) | Activity (HCT-15 [10]) | Activity (HeLa S3 [12]) | Activity (HCT-15 [13]) Dose-dependent effect | Activity (HCT-15 [14]) Dose-dependent effect | Activity (HCT-15 [17]) Tde | Activity (NCI-H28 [20]) | Activity (MCF7 [21]) | Activity (HCT-15 [22]) | Activity (HeLa S3 [23]) Dose-dependent effect | Activity (HCT-15 [24]) | Activity (HCT-15 [25]) | Activity (HCT-15 [27]) | Activity (HCT-15 [28]) | Activity (NCI-H28 [29]) | Activity (HCT-15 [30]) | Activity (HCT-15 [31]) | Activity (HCT-15 [32]) | Activity (HeLa S3 [33]) | Activity (HeLa S3 [34]) Dose-dependent effect | Activity (MCF7 [37]) | Activity (NCI-H28 [38]) | Activity (NCI-H28 [39]) Dose-dependent effect | Activity (HeLa S3 [41]) | Activity (HCT-15 [42]) | Activity (MCF7 [43]) Dose-dependent effect | Activity (HCT-15 [44])
Non-Toxic: Activity (Mus musculus)
43%: Activity (HCT-15 [36])
11%: Activity (HCT-15 [2]) | Activity (HCT-15 [40])
37%: Activity (HCT-15 [16])
40%: Activity (HCT-15 [18])
7.1 µM: IC50 (NCI-H28 [26])

COc1c(OC)c2c(c(CCN(C)C)c1SC)SSc1c(CCN(C)C)c(SC)c(OC)c(OC)c1SSc1c(OC)c(OC)c(SC)c(CCN(C)C)c1SSc1c(CCN(C)C)c(SC)c(OC)c(OC)c1SS2
4.9 µM: IC50 (HCT-15 [35])
6.3 µM: IC50 (HeLa S3 [19])
11.8 µM: IC50 (MCF7 [15])
7.1 µM: IC50 (NCI-H28 [26])
